Test results from ChEMBL document CHEMBL6092204, “Synthesis of pyridyl pyrimidine hedgehog signaling pathway inhibitors and their antitumor activity in human pancreatic cancer” (Eur J Med Chem, 2024).

How the values were obtained:
PANC-1 [1] = experiment: Inhibition of Hh signaling pathway in human PANC-1 cells assessed as reduction in Gli1 level incubated for 48 hrs by Western blot analysis; format: cell-based; settings: dose 2.5-10 µM
Summary of the method: (§1)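 Cells were treated in 6-well plates for 48 h, lysed by sonication in RIPA with PMSF, and quantified by BCA. 20-30 μg protein was run on 6-12% gradient SDS-PAGE and transferred to PVDF. Membranes were blocked 2 h at room temperature, probed with anti-Gli1 overnight at 4 °C and secondary 1.5 h at room temperature, then developed by ECL. Densitometry was normalised to β-actin; three separate experiments.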

BXPC-3 [2] = experiment: Inhibition of Hh signaling pathway in human BXPC-3 cells assessed as reduction in Gli1 level incubated for 48 hrs by Western blot analysis; format: cell-based; settings: dose 2.5-10 µM; summary of the method: as §1
PANC-1 [3] = experiment: Inhibition of cell migration in human PANC-1 cells incubated for 48 hrs by crystal violet staining based transwell assay; format: functional; settings: dose 2.5-10 µM
Summary of the method: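 Cells at 1.5×10^5 cells/mL in serum-free medium containing drug were added to the upper Transwell chamber (200 μL), with medium containing 10% FBS below. After 48 h, non-migrated cells were swabbed off. Inserts were fixed in 4% paraformaldehyde for 15-20 min and stained with 0.5% crystal violet. Cells were counted in four random fields at 100×; n = 3.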

PANC-1 [4] = experiment: Induction of apoptosis in human PANC-1 cells assessed as necrotic cells at 2.5 uM incubated for 48 hrs by Annexin V-FITC/PI staining based flow cytometry (reference value: 2.24 %); format: functional
PANC-1 [5] = experiment: Induction of apoptosis in human PANC-1 cells assessed as early apoptotic cells at 5 uM incubated for 48 hrs by Annexin V-FITC/PI staining based flow cytometry (reference value: 1.88 %); format: functional
PANC-1 [6] = experiment: Induction of apoptosis in human PANC-1 cells assessed as late apoptotic cells at 8 uM incubated for 48 hrs by Annexin V-FITC/PI staining based flow cytometry (reference value: 2.74 %); format: functional
PANC-1 [7] = experiment: Induction of apoptosis in human PANC-1 cells assessed as viable cells at 10 uM incubated for 48 hrs by Annexin V-FITC/PI staining based flow cytometry (reference value: 93.2 %); format: functional; settings: read-out: Activity
BXPC-3 [8] = experiment: Induction of apoptosis in human BXPC-3 cells assessed as early apoptotic cells at 2.5 uM incubated for 48 hrs by Annexin V-FITC/PI staining based flow cytometry (reference value: 1.11 %); format: functional
BXPC-3 [9] = experiment: Induction of apoptosis in human BXPC-3 cells assessed as late apoptotic cells at 2.5 uM incubated for 48 hrs by Annexin V-FITC/PI staining based flow cytometry (reference value: 6.72 %); format: functional
BXPC-3 [10] = experiment: Induction of apoptosis in human BXPC-3 cells assessed as viable cells at 5 uM incubated for 48 hrs by Annexin V-FITC/PI staining based flow cytometry (reference value: 91.5 %); format: functional; settings: read-out: Activity
PANC-1 [11] = experiment: Induction of cell cycle arrest in human PANC-1 cells assessed as accumulation at S phase at 2.5 uM incubated for 48 hrs by PI/RNase staining based flow cytometry (reference value: 7.58 %); format: functional
PANC-1 [12] = experiment: Induction of cell cycle arrest in human PANC-1 cells assessed as accumulation at G2 phase at 2.5 uM incubated for 48 hrs by PI/RNase staining based flow cytometry (reference value: 5.83 %); format: functional
PANC-1 [13] = experiment: Induction of cell cycle arrest in human PANC-1 cells assessed as accumulation at G1 phase at 10 uM incubated for 48 hrs by PI/RNase staining based flow cytometry (reference value: 82.0 %); format: functional
BXPC-3 [14] = experiment: Induction of cell cycle arrest in human BXPC-3 cells assessed as accumulation at S phase at 2.5 uM incubated for 48 hrs by PI/RNase staining based flow cytometry (reference value: 8.18 %); format: functional
BXPC-3 [15] = experiment: Induction of cell cycle arrest in human BXPC-3 cells assessed as accumulation at G2 phase at 2.5 uM incubated for 48 hrs by PI/RNase staining based flow cytometry (reference value: 8.15 %); format: functional
BXPC-3 [16] = experiment: Induction of cell cycle arrest in human BXPC-3 cells assessed as accumulation at S phase at 5 uM incubated for 48 hrs by PI/RNase staining based flow cytometry (reference value: 8.18 %); format: functional
BXPC-3 [17] = experiment: Induction of cell cycle arrest in human BXPC-3 cells assessed as accumulation at G1 phase at 10 uM incubated for 48 hrs by PI/RNase staining based flow cytometry (reference value: 84.2 %); format: functional
BxPC-3 [18] = experiment: Antitumor activity aginst human BxPC-3 cells xenografted in BALB/c nude mouse assessed as decrease in tumor volume at 5 mg/kg, ip qd for 21 days relative to control; design: scale not given: the % may be the effect or the level left; settings: time 21 day
BxPC-3 [19] = experiment: Antitumor activity aginst human BxPC-3 cells xenografted in BALB/c nude mouse assessed as decrease in tumor volume at 10 mg/kg, ip qd for 21 days relative to control; design: scale not given: the % may be the effect or the level left; settings: time 21 day
[20] = Toxicity in BALB/c nude mouse xenografted with human BxPC-3 cells assessed as necrosis in lung at 5 to 15 mg/kg, ip qd for 21 days by H and E staining based analysis; settings: in vivo, 504 h
[21] = Toxicity in BALB/c nude mouse xenografted with human BxPC-3 cells assessed as necrosis in liver at 5 to 15 mg/kg, ip qd for 21 days by H and E staining based analysis; settings: in vivo, 504 h
[22] = Toxicity in BALB/c nude mouse xenografted with human BxPC-3 cells assessed as cellular edema in liver at 5 to 15 mg/kg, ip qd for 21 days by H and E staining based analysis; settings: in vivo, 504 h
[23] = Toxicity in BALB/c nude mouse xenografted with human BxPC-3 cells assessed as tissue fibrosis in lung at 5 to 15 mg/kg, ip qd for 21 days by H and E staining based analysis; settings: in vivo, 504 h
[24] = Toxicity in BALB/c nude mouse xenografted with human BxPC-3 cells assessed as tissue fibrosis in liver at 5 to 15 mg/kg, ip qd for 21 days by H and E staining based analysis; settings: in vivo, 504 h
[25] = Toxicity in BALB/c nude mouse xenografted with human BxPC-3 cells assessed as cellular edema in spleen at 5 to 15 mg/kg, ip qd for 21 days by H and E staining based analysis; settings: in vivo, 504 h
[26] = Toxicity in BALB/c nude mouse xenografted with human BxPC-3 cells assessed as tissue fibrosis in kidneys at 5 to 15 mg/kg, ip qd for 21 days by H and E staining based analysis; settings: in vivo, 504 h
[27] = Toxicity in BALB/c nude mouse xenografted with human BxPC-3 cells assessed as inflammatory infiltration in liver at 5 to 15 mg/kg, ip qd for 21 days by H and E staining based analysis; settings: in vivo, 504 h

## CN(C)Cc1ccc(NC(=O)c2ccc(Nc3nccc(-c4cccnc4)n3)cc2)cc1
PANC-1 [1]
  inhibition: Dose-dependent-effect
BXPC-3 [2]
  inhibition: Dose-dependent-effect
PANC-1 [3]
  inhibition: Dose-dependent-effect
PANC-1 [4]
  Activity: 2.19%
PANC-1 [5]
  Activity: 3.29%
PANC-1 [6]
  Activity: 8.97%
PANC-1 [7]
  viability at 10 µM: 71%
BXPC-3 [8]
  Activity: 2.11%
BXPC-3 [9]
  Activity: 8.06%
BXPC-3 [10]
  viability at 5 µM: 85.5%
PANC-1 [11]
  Activity: 7.73%
PANC-1 [12]
  Activity: 7.2%
PANC-1 [13]
  Activity: 72.7%
BXPC-3 [14]
  Activity: 11.1%
BXPC-3 [15]
  Activity: 11.3%
BXPC-3 [16]
  Activity: 4.09%
BXPC-3 [17]
  Activity: 92.9%
BxPC-3 [18]
  Activity: 73%
BxPC-3 [19]
  Activity: 80%
[20]
  Activity: Non-toxic
[21]
  Activity: Non-toxic
[22]
  Activity: Non-toxic
[23]
  Activity: Non-toxic
[24]
  Activity: Non-toxic
[25]
  Activity: Non-toxic
[26]
  Activity: Non-toxic
[27]
  Activity: Non-toxic
